Assay [1] deals with Delta-type opioid receptor (Mus musculus, UniProt P32300). The experiment in a line: Tested for electrically induced smooth muscle contractions from mouse vas deferens expressed in delta opioid receptors. The format is functional. In short, it runs like this:
(§1)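 Electrically stimulated contractions of male Hartley guinea pig ileum longitudinal muscle–myenteric plexus (1 g tension, 0.4-ms pulses) or male ICR mouse vas deferens (0.5 g, 2.0-ms pulses, Mg-free Krebs). Baths at 37 °C, oxygenated Krebs, 0.1 Hz, supramaximal voltage. Agonist left 3 min. Percent inhibition of twitch height, IC50 from Hill fit, ≥4 tissues.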

The target of assay [2] is Delta-type opioid receptor (Homo sapiens, UniProt P41143). The experiment in a line: Binding affinity was measured against cloned human Opioid receptor delta 1 (wild-type,Wt).
Sequence of Delta-type opioid receptor (Homo sapiens, UniProt P41143) (P41143 whole entry): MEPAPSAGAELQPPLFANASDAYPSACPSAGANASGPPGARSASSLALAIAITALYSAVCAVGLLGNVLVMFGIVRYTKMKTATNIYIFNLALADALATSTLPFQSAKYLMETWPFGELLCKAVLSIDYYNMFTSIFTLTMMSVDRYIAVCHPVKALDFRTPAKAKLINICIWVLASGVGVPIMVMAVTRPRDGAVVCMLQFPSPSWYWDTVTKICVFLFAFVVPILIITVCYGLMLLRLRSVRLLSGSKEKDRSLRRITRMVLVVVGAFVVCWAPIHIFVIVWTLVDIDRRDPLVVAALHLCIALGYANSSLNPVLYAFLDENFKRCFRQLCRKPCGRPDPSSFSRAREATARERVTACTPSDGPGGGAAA
For assay [3], the target named is Mu-type opioid receptor (Cavia porcellus, UniProt P97266). The experiment in a line: Tested for electrically induced smooth muscle contractions from guinea pig ileum expressed in mu opioid receptors. The format is functional, tissue-based. In short, it runs like this:
as §1

Assay [4] addresses Delta-type opioid receptor (Rattus norvegicus, UniProt P33533). The experiment in a line: Binding affinity was measured against Opioid receptor delta 1 using [3H]p-Cl-DPDPE as radioligand.
Assay [5] concerns the target Mu-type opioid receptor (Rattus norvegicus, UniProt P33535). Briefly: Binding affinity was measured against Opioid receptor mu 1 using [3H]-DAMGO as radioligand.
The target in assay [6] is Opioid receptors; mu & delta (Homo sapiens) (UniProt P41143+P35372). Briefly: It is the ratio of EC50(mu receptor) to that of EC50 for(delta receptor). The format is functional.
Sequence of Opioid receptors; mu & delta (Homo sapiens) (P35372 whole entry, looked up): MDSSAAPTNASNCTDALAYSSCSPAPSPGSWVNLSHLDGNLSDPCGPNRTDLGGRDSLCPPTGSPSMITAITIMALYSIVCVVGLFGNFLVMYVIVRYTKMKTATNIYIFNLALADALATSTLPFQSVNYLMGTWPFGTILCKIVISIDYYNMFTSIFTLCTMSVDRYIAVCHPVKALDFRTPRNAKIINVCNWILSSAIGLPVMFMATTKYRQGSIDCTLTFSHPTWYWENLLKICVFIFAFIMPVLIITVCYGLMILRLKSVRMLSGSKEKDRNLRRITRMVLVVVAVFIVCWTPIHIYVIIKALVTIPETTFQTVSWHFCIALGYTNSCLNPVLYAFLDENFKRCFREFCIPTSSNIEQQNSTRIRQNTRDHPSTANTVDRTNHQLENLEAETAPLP
Sequence of Opioid receptors; mu & delta (Homo sapiens) (P41143 whole entry, looked up): as the sequence (P41143 whole entry) above
The target in assay [7] is Mu-type opioid receptor (Cavia porcellus) (UniProt P97266). The experiment in a line: Tested for electrically induced smooth muscle contractions from guinea pig ileum expressed in mu opioid receptors at 60 uM. The format is functional, tissue-based.
Sequence of Mu-type opioid receptor (Cavia porcellus) (P97266 whole entry): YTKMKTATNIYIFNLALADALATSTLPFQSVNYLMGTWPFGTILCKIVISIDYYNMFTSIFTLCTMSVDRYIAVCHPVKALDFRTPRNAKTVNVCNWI
The species entered for assay [8] is Cavia porcellus. The experiment in a line: mu-opioid receptor antagonistic activity was measured in guinea pig ileum. The format is functional.

A value given as a limit tells only on which side of the number the result lay.

Sequence of Mu-type opioid receptor (Cavia porcellus, UniProt P97266) (P97266 whole entry): as above
Sequence of Mu-type opioid receptor (Rattus norvegicus, UniProt P33535) (P33535 whole entry): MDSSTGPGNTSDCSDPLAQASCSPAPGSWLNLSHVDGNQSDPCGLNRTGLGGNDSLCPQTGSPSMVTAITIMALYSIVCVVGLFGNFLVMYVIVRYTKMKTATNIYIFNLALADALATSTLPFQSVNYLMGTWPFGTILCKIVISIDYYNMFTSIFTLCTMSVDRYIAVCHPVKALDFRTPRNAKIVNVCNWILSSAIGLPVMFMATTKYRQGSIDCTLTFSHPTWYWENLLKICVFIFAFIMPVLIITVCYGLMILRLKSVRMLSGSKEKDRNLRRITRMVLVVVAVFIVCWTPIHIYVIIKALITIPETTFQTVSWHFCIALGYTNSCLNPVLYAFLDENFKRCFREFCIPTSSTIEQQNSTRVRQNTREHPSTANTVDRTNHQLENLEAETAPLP
Sequence of Delta-type opioid receptor (Rattus norvegicus, UniProt P33533) (P33533 whole entry): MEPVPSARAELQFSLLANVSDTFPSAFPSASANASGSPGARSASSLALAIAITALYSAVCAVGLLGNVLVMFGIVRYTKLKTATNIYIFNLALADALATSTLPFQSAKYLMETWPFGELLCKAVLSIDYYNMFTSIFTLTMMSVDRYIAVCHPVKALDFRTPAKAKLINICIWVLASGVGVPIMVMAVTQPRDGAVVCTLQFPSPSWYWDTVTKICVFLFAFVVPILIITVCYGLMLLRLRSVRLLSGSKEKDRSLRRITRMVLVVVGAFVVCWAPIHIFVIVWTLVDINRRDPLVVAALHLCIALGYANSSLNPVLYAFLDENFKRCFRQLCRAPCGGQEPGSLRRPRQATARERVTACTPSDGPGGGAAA
Sequence of Delta-type opioid receptor (Mus musculus, UniProt P32300) (P32300 whole entry): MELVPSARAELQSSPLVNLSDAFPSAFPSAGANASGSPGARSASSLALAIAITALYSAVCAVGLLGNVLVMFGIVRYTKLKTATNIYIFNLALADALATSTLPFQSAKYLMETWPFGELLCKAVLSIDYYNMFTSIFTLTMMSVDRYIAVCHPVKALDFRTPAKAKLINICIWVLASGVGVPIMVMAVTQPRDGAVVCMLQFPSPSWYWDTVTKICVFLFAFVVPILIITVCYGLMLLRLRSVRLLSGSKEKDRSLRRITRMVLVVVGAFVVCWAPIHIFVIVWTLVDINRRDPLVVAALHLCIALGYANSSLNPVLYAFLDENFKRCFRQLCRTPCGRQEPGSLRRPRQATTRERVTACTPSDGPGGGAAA

For orientation: EC50 means the concentration at which the effect is half-maximal. High values mean a need for much substance, low ones an effect from little substance. One may read the IC50 as the concentration that gives 50% inhibition. Low readings indicate greater potency in that assay, high ones weaker potency in that assay. In the case of `CC(C)(C)c1ccc(C(c2cccc(O)c2)N2CCN(Cc3ccccc3)CC2)cc1` (stereo in doubt), the results for the EC50 in assay [1] and in assay [3] were 85 nM and 39000 nM, respectively. In assay [2], this compound came in with an IC50 of 5.51 nM.
`CC(C)CC(c1cccc(O)c1)N1CCN(Cc2ccccc2)CC1` (centres undefined): the figures for the half-inhibitory concentration (IC50) in assay [4] and in assay [5] were 420 nM and 2100 nM, respectively.
With `Oc1cccc(C(c2ccccc2)N2CCN(Cc3ccccc3)CC2)c1` (centres undefined), the EC50 in assay [1] turned out to be 174 nM; in assay [3], 1250 nM. For the same compound, the 50% inhibitory concentration (IC50) turned out to be 34 nM in assay [4] and 500 nM in assay [5]. Besides, the Selectivity in assay [6] amounted to 7.1.
Turning to `COc1cccc(C(c2ccc(C(C)(C)C)cc2)N2CCN(Cc3ccccc3)CC2)c1` (centres undefined), the results for the IC50 in assay [4] and in assay [5] were 1800 nM and over 8000 nM, respectively.
As for `C=CCN1C[C@H](C)N([C@H](c2ccc(C(=O)N(CC)CC)cc2)c2cccc(OC)c2)C[C@H]1C` [SNC-80], the IC50 in assay [5] worked out at 2500 nM.
In the case of `Oc1cccc(C(c2ccc(-c3ccccc3)cc2)N2CCN(Cc3ccccc3)CC2)c1` (centres undefined), the results for the 50% inhibitory concentration (IC50) in assay [4] and in assay [5] were 31 nM and 27000 nM, respectively.
For `CC(c1cccc(O)c1)N1CCN(Cc2ccccc2)CC1` (centres undefined) the same measures were 610 nM and 780 nM.
In the case of `Oc1cccc(CN2CCN(Cc3ccccc3)CC2)c1`, the IC50 in assay [4] was found to be 6400 nM.
For `CC(C)(C)c1ccc(C(c2cccc(O)c2)N2CCN(Cc3ccccc3)CC2)cc1` (single isomer, unassigned; (+)), the values for the EC50 in assay [1] and in assay [3] were 210 nM and 3000 nM, respectively.
What is called inhibition is the drop in the measured response relative to a control, in per cent. The low end stands for a response near the control, the high end for a response far below the control. As for `Cc1cc(O)cc(C)c1[C@@H](C)[C@H](N)C(=O)N[C@H]1C(=O)NCC(=O)N[C@@H](Cc2ccccc2)C(=O)N[C@@H](C(=O)O)C(C)(C)SSC1(C)C`, in assay [7], the inhibition turned out to be 0%. In assay [1], this compound displayed an EC50 of 1.8 nM. Further, the IC50 in assay [4] is 5 nM; in assay [5], 4300 nM; in assay [8], 5000 nM. The Selectivity in assay [6] is over 33000.
On to `C=CCN1C[C@H](C)N([C@H](c2ccc(C(=O)N(CC)CC)cc2)c2cccc(O)c2)C[C@H]1C`, for which, in assay [4], the IC50 stood at 0.31 nM.
As for `CC(C)(C)c1ccc(C(c2cccc(O)c2)N2CCN(Cc3ccccc3)CC2)cc1` (single isomer, unassigned; (-)), the results for the half-maximal effective concentration (EC50) in assay [1] and in assay [3] were 360 nM and 7600 nM, respectively.

The values above are taken from ChEMBL document CHEMBL1131191, “De novo design, synthesis, and biological activities of high-affinity and selective non-peptide agonists of the delta-opioid receptor” (J Med Chem, 1998).
